Source: ChEMBL document CHEMBL2380272, “Biological evaluation of bisbenzaldehydes against four Mycobacterium species” (Eur J Med Chem, 2013)
Converted amounts (≈) assume the structure as drawn.

What was measured:
[1] = Genotoxicity in human HepG2/C3A cells assessed as DNA fragmentation at 0.75 mM after 24 hrs by alkaline comet assay (reference value: 6.65%); assay type: toxicity, cell-based; settings: 750 µM
[2] = Genotoxicity in human HepG2/C3A cells assessed as DNA fragmentation at 0.5 mM after 24 hrs by alkaline comet assay (reference value: 6.65%); assay type: toxicity, cell-based; settings: 500 µM
[3] = Selectivity index, ratio of NI50 for human HepG2/C3A cells to MIC50 for Mycobacterium tuberculosis H37Rv ATCC 27294; assay type: functional
[4] = Potency index, ratio of MIC50 for Mycobacterium avium subsp. paratuberculosis ATCC 19698 to MIC50 for Mycobacterium bovis AN5; assay type: functional
[5] = Cytotoxicity against human HepG2/C3A cells assessed as cell viability at 120 uM after 24 hrs by neutral red uptake assay relative to control; assay type: cell-based; settings: read-out: Activity
In short: (§1)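 C3A cells grown in DMEM + 10% FCS, 40 000 cells/well, recovered overnight at 37 °C, 5% CO2. Exposed 24 h to serial dilutions in DMEM + 10% FCS from 18 mM DMSO stocks, DMSO limited to 1%. Neutral red added for 3 h, cells washed, dye extracted with ethanol/acetic acid (50%/1%), OD read at 540 nm with 620 nm reference. Viability expressed as % of untreated cells.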

[6] = system: Mycobacterium tuberculosis; assay: Antimycobacterial activity against Mycobacterium tuberculosis H37Rv infected in mouse J774.A1 cells at 1 MOI assessed as intracellular bacterial growth inhibition at 0.1 uM after 1 hr by luciferase reporter gene assay relative to control; assay type: functional; settings: J774.A1, 1 h, read-out: GI
Mycobacterium ulcerans = assay: Antimycobacterial activity against Mycobacterium ulcerans 1615 assessed as growth inhibition after 6 days by luciferase reporter gene assay; assay type: functional; settings: Mycobacterium ulcerans, 1615, 144 h
In short: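 M. ulcerans 1615 carrying pSMT1 luciferase reporter plasmid, stock grown as surface pellicle on Sauton medium, cultured at 32 °C. Serial compound dilutions in 7H9 + 10% FCS from 10 mM DMSO stocks, tested in triplicate. Filtered bacteria added at 50 000 RLU/mL. After 6 days, wells collected and washed with PBS, 1% n-decanal in ethanol added, light read over 10 s. MIC50 = concentration giving 50% inhibition versus untreated.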

Salmonella typhimurium [7] = assay: Genotoxicity in recombinant Salmonella typhimurium TA104 expressing Vibrio fisheri luxabcd genes under transcriptional control of recN2-4 promoter assessed as concentration required to cause DNA damage measured every 5 mins for 4 hrs by vitotox assay in absence of S9 fraction; assay type: toxicity, organism-based; settings: salmonella enterica subsp. enterica serovar typhimurium
In short: (§2)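 VITOTOX genox strain TA104 recN2-4 (recN promoter driving lux). Grown 16 h at 36 °C in poor LB, diluted 125-fold and shaken 1 h, then diluted 10-fold; rat aroclor S9 added for +S9 runs. Incubated at 30 °C with light read every 5 min for 4 h. Signal/noise = exposed over unexposed light. Highest concentration tested 10 µM.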

[8] = Antimycobacterial activity against Mycobacterium avium subsp. avium ATCC 15769 assessed as growth inhibition after 6 days by luciferase reporter gene assay; assay type: functional; settings: ATCC 15769, 144 h
In short: (§3)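 Mycobacteria carrying the pSMT1 luciferase reporter plasmid. Compounds came from 10 mM DMSO stocks and were serially diluted in 7H9 + 10% FCS. Thawed bacteria were filtered, recovered 1 h at 37 °C, then added at 50 000 RLU/mL. After 6 days of culture, light was read for 10 s after adding 1% n-decanal. Triplicates were run, and MIC50 was the concentration giving 50% growth inhibition.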

[9] = Toxicity in recombinant Salmonella typhimurium TA104 expressing luxabcd genes under transcriptional control of constitutive pr1 promoter assessed as concentration required to reduce cell viability measured every 5 mins for 4 hrs by vitotox assay in presence of S9 fraction; assay type: organism-based; settings: salmonella enterica subsp. enterica serovar typhimurium; read-out: Activity
In short: (§4)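 Cytox strain TA104 pr1 (constitutive promoter driving lux), run alongside the genox strain. Grown in poor LB at 36 °C for 16 h, diluted 125-fold and shaken 1 h, then diluted 10-fold, with or without aroclor-rat S9. Luminescence read at 30 °C every 5 min over 4 h; a drop in light signal indicates reduced viability. Top concentration 10 µM.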

[10] = system: Mycobacterium tuberculosis; assay: Antimycobacterial activity against Mycobacterium tuberculosis H37Rv ATCC 27294 assessed as growth inhibition at 1 uM after 6 days by luciferase reporter gene assay relative to control; assay type: functional; settings: H37Rv ATCC 27294, 144 h, read-out: GI
In short: (§5)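 Luminescent M. tb H37Rv (hsp60-driven luciferase) in 7H9 + 10% FCS was seeded at 50 000 RLU/mL. Compounds were tested at 10, 1 and 0.1 µM from 10 mM DMSO stocks. After 6 days, luminescence was read with 1% n-decanal. Growth inhibition (%) was expressed against untreated culture, with triplicates.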

[11] = Potency index, ratio of MIC50 for Mycobacterium avium subsp. avium ATCC 15769 to MIC50 for Mycobacterium bovis AN5; assay type: functional
Salmonella typhimurium [12] = assay: Genotoxicity in recombinant Salmonella typhimurium TA104 expressing Vibrio fisheri luxabcd genes under transcriptional control of recN2-4 promoter assessed as concentration required to cause DNA damage measured every 5 mins for 4 hrs by vitotox assay in presence of S9 fraction; assay type: toxicity, organism-based; settings: salmonella enterica subsp. enterica serovar typhimurium, s9, 4 h; in short: as §2
[13] = system: Mycobacterium tuberculosis; assay: Antimycobacterial activity against Mycobacterium tuberculosis H37Rv ATCC 27294 assessed as growth inhibition after 6 days by luciferase reporter gene assay; assay type: functional; settings: H37Rv ATCC 27294, 144 h; in short: as §3
[14] = Cytotoxicity against human HepG2/C3A cells assessed as cell viability at 60 uM after 24 hrs by neutral red uptake assay relative to control; assay type: cell-based; settings: read-out: Activity; in short: as §1
[15] = system: Mycobacterium avium subsp. paratuberculosis; assay: Antimycobacterial activity against Mycobacterium avium subsp. paratuberculosis ATCC 19698 assessed as growth inhibition after 6 days by luciferase reporter gene assay; assay type: functional; settings: ATCC 19698, 144 h; in short: as §3
[16] = Cytotoxicity against human HepG2/C3A cells assessed as cell viability at 180 uM after 24 hrs by neutral red uptake assay relative to control; assay type: cell-based; settings: read-out: Activity; in short: as §1
[17] = system: Mycobacterium tuberculosis; assay: Antimycobacterial activity against Mycobacterium tuberculosis H37Rv infected in mouse J774.A1 cells at 1 MOI assessed as intracellular bacterial growth inhibition at 1 uM after 1 hr by luciferase reporter gene assay relative to control; assay type: functional; settings: J774.A1, 1 h, read-out: GI
[18] = system: Mycobacterium tuberculosis; assay: Antimycobacterial activity against Mycobacterium tuberculosis H37Rv ATCC 27294 assessed as growth inhibition at 10 uM after 6 days by luciferase reporter gene assay relative to control; assay type: functional; settings: H37Rv ATCC 27294, 144 h, read-out: GI; in short: as §5
Salmonella typhimurium [19] = assay: Toxicity in recombinant Salmonella typhimurium TA104 expressing luxabcd genes under transcriptional control of constitutive pr1 promoter assessed as concentration required to reduce cell viability measured every 5 mins for 4 hrs by vitotox assay in absence of S9 fraction; assay type: organism-based; settings: salmonella enterica subsp. enterica serovar typhimurium; in short: as §4
[20] = system: Mycobacterium tuberculosis; assay: Antimycobacterial activity against Mycobacterium tuberculosis H37Rv infected in mouse J774.A1 cells at 1 MOI assessed as intracellular bacterial growth inhibition at 10 uM after 1 hr by luciferase reporter gene assay relative to control; assay type: functional; settings: J774.A1, 1 h, read-out: GI
[21] = system: Mycobacterium tuberculosis; assay: Antimycobacterial activity against Mycobacterium tuberculosis H37Rv ATCC 27294 assessed as growth inhibition at 0.1 uM after 6 days by luciferase reporter gene assay relative to control; assay type: functional; settings: H37Rv ATCC 27294, 144 h, read-out: GI; in short: as §5

| SMILES | Selectivity Index [3] | Ratio [4] | viability at 24 h, 120 µM [5] | intracellular bacterial growth inhibition at 0.1 µM [6] | MIC50 (Mycobacterium ulcerans) | Activity (Salmonella typhimurium [7]) | MIC50 [8] | MCC at 4 h [9] | inhibition of growth at 1 µM [10] | Ratio [11] | Activity (Salmonella typhimurium [12]) | MIC50 [13] | viability at 24 h, 60 µM [14] | MIC50 [15] | viability at 24 h, 180 µM [16] | percent inhibition of intracellular bacterial growth at 1 µM [17] | inhibition of growth at 10 µM [18] | Activity (Salmonella typhimurium [19]) | intracellular bacterial growth inhibition at 10 µM [20] | inhibition of growth at 0.1 µM [21] | also measured |
| --- | --- | --- | --- | --- | --- | --- | --- | --- | --- | --- | --- | --- | --- | --- | --- | --- | --- | --- | --- | --- | --- |
| CCOS(C)(=O)=O [METHANESULFONIC ACID ETHYL ESTER] | – | – | – | – | – | – | – | – | – | – | – | – | – | – | – | – | – | – | – | – | Activity [1]: 65.15%; Activity [2]: 63.44% |
| O=Cc1ccc(OCCCCCCCCOc2ccc(C=O)cc2)cc1 | >211.8 | 5 | 95.3% | 0.6% | > 10 µM | > 10 µM | 5.36 µM (≈ 1.9 µg/mL) | > 10 µM | 64% | 5 | > 10 µM | 0.85 µM (≈ 0.301 µg/mL) | 97.9% | 5.83 µM (≈ 2.07 µg/mL) | 69% | 42.9% | 99% | > 10 µM | 58.7% | 13% | – |
| O=Cc1ccc(OCCCCCCCOc2ccc(C=O)cc2)cc1 | >211.8 | 5 | 78.9% | -1.2% | > 10 µM | > 10 µM | 5.12 µM (≈ 1.74 µg/mL) | > 10 µM | 62% | 5 | > 10 µM | 0.85 µM (≈ 0.289 µg/mL) | 100% | 5.05 µM (≈ 1.72 µg/mL) | 53.4% | 43.3% | 99% | > 10 µM | 55% | 13% | – |
| O=Cc1ccc(OCCCCCCCCCCOc2ccc(C=O)cc2)cc1 | >233.8 | 5 | 96.6% | 11.1% | > 10 µM | > 10 µM | 5.61 µM (≈ 2.15 µg/mL) | > 10 µM | 71% | 5 | > 10 µM | 0.77 µM (≈ 0.295 µg/mL) | 97.7% | 5.45 µM (≈ 2.08 µg/mL) | 72.8% | 39.6% | 100% | > 10 µM | 60.9% | 20% | – |
| O=Cc1ccc(OCCCCCCCCCCCOc2ccc(C=O)cc2)cc1 | >281.3 | 5 | 94.1% | 5.2% | 9.82 µM (≈ 3.89 µg/mL) | > 10 µM | 4.96 µM (≈ 1.97 µg/mL) | > 10 µM | 73% | 5 | > 10 µM | 0.64 µM (≈ 0.254 µg/mL) | 93.3% | 4.23 µM (≈ 1.68 µg/mL) | 75.4% | 48.2% | 100% | > 10 µM | 69.4% | 25% | – |
| O=Cc1ccc(OCCCCCCCCCOc2ccc(C=O)cc2)cc1 | >189.5 | 5 | 93% | -0.5% | > 10 µM | > 10 µM | 5.32 µM (≈ 1.96 µg/mL) | > 10 µM | 59% | 5 | > 10 µM | 0.95 µM (≈ 0.35 µg/mL) | 100% | 5.95 µM (≈ 2.19 µg/mL) | 75.7% | 45.7% | 98% | > 10 µM | 62.1% | 11% | – |
